TAAR1 agonist = human TAAR1 agonism | Q96RJ0 | CHO RD-HGA16 TAAR1, Fluo-8 calcium fluorescence; vehicle wells 0%, saturating PEA agonist 100% | activation, % at 3 µM | hit rate 0.99% among 360,000 | AID 624467;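 active = activation above the mean activation of all test compounds in the run plus 3 SD, cut at about 38% in these data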
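Test system: RD-HGA16 (CHO) cells co-expressing Gα16 and hTAAR1; dosing: one-point dosing at 3 µM (nominal); timing: 17-24 h seeding, 75 min 37 °C dye, 30 min RT; signal: kinetic Fluo-8 calcium fluorescence; read-out basis: % activation relative to PEA EC100 response; controls: DMSO and PEA EC100; replicates: n 1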
DAGLB inh = blocks human DAGLB lipase activity; HEK293T DAGLB membrane lysate, EnzChek fluorogenic substrate; hit rate 0.059% among 340,000; Q8NCG7; inhibition, % at 5.17 µM; in the data active = inhibition above about 34%;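 note: 0% = enzyme with vehicle and 100% = wells lacking enzyme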
Target sequence (Q8NCG7 whole entry, looked up): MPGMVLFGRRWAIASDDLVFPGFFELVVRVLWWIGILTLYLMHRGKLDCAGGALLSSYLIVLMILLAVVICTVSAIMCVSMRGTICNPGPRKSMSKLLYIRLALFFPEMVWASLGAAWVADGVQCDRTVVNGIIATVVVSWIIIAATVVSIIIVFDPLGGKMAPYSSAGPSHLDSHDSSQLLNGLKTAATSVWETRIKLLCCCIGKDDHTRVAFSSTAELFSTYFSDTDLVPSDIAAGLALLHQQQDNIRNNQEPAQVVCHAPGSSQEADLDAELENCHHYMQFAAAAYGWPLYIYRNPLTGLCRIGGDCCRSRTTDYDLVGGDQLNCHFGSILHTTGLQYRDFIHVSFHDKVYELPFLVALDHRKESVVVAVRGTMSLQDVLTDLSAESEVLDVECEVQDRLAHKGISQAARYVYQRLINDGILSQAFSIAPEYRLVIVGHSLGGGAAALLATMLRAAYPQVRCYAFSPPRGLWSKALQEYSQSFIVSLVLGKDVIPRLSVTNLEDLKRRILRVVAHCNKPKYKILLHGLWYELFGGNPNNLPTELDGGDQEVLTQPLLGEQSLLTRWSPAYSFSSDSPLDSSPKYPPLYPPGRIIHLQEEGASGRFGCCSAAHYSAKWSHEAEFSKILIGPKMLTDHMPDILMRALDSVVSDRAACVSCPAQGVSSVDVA
MPTP block = inhibitors of mitochondrial permeability transition pore; isolated mouse mitochondria, Ca2+ swelling absorbance, 30 min; inhibition, % at 10 µM; hit rate 1.4% among 360,000; AID 602449;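 active = inhibition of 50% or more, scaled per plate between neutral and stimulator controls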;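 note: 0% = DMSO wells given calcium and 100% = 1 mM EGTA wells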
GPR7 antagonist = antagonists of human GPR7 (neuropeptides B/W receptor 1). inhibition, % at 4.4 µM. hit rate 1.1% among 290,000. GPR7-expressing cells, fluorescence antagonist assay. P48145; in the data active = inhibition above about 16%, passing the limit was not always enough;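 note: cells stimulated with the agonist NPW; 0% = agonist with vehicle and 100% = vehicle without agonist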
TAAR1 antagonist = antagonists of human TAAR1 | Q96RJ0 | inhibition, % at 3 µM | hit rate 1.5% among 360,000 | AID 624466 | CHO RD-HGA16 TAAR1, Fluo-8 calcium fluorescence, antagonist;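 active = inhibition above a per-plate cutoff, the mean inhibition of test compounds on that plate plus 3 SD, cut at about 49% in these data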;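 note: 0% = DMSO plus EC80 beta-PEA response and 100% = DMSO alone without agonist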
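Test system: CHO RD-HGA16 cells bearing hTAAR1 | Reagent: β-PEA, EC80 | Compound dosing: 3 µM, single point | Schedule: Dye loading 75 min at 37 °C, then 30 min room temperature | Signal: Calcium fluorescence with Fluo-8 | Evaluation: Percent inhibition of PEA-evoked calcium signal, max/basal emission ratio | Control set: DMSO-only wells and EC80 β-PEA-stimulated wells | Repeats: Singlicate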
nonsel antag count = nonselective antagonist in TAAR1 antagonist counter-screen; shares compounds with TAAR1 antagonist; counterscreen cell line, calcium fluorescence, antagonist mode; inhibition, % at 3 µM; hit rate 77% among 2,400; in the data active = inhibition above about 22%;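 note: CHO-Ga16 host cells stimulated with ATP at an EC80 level; 0% = agonist EC80 plus vehicle and 100% = vehicle without agonist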
TAAR1 antag conf = human TAAR1 antagonism, confirmed; shares compounds with TAAR1 antagonist; TAAR1-expressing cells, fluorescence antagonist read-out; inhibition, % at 3 µM; hit rate 40% among 2,400; AID 651785; in the data active = inhibition above about 49%;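 note: CHO-Ga16 host cells challenged with agonist PEA near its EC80; 0% = agonist at EC80 plus vehicle and 100% = vehicle with no agonist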
Ga16 ag counter = nonselective Ga16 agonism, counter-screen | activation, % at 3 µM | Ga16-expressing cells, calcium fluorescence, agonist counterscreen | shares compounds with TAAR1 antagonist | hit rate 18% among 2,400; in the data active = activation above about 12%;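 note: 0% = vehicle wells and 100% = saturating stimulus response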
TAAR1 ag count = counter-screen for human TAAR1 antagonists: TAAR1 agonists; shares compounds with TAAR1 antagonist; hit rate 2% among 2,400; hTAAR1 cell line, fluorescence activation, agonist mode; activation, % at 3 µM; in the data active = activation above about 37%;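 note: CHO cells stably expressing TAAR1 with calcium dye readout; 0% = DMSO vehicle and 100% = full agonist response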
An asterisk follows results filed as active. The list is not random: actives were taken first. Their share in the collection is about 4%.

Results for COc1ccccc1N(C)S(=O)(=O)c1ccc(C(=O)NCC(C)C)cc1 ?
TAAR1 agonist: 6.9; DAGLB inh: 4.0; MPTP block: 2.0; GPR7 antagonist: -4.7; TAAR1 antagonist: -4.7

Results for CN(c1ccccc1)S(=O)(=O)c1cc(C(=O)NCc2ccco2)ccc1Cl ?
TAAR1 agonist: 2.2; DAGLB inh: 1.9; MPTP block: -0.7; TAAR1 antagonist: -2.7

What do the screens show for `CCCN(CC(=O)Nc1ccccc1C)C(=O)c1ccc(Cl)c(S(=O)(=O)N2CCCC2)c1`?
TAAR1 agonist: 4.8; DAGLB inh: -3.5; MPTP block: 0.6; TAAR1 antagonist: -29.0

How did CC(C)Nc1ncnc2c1ncn2[C@H]1CN(Cc2ccc3c(c2)OCO3)C[C@@H](CO)O1 do in these assays?
TAAR1 agonist: 1.9; MPTP block: -0.6; TAAR1 antagonist: -22.2

How did Cc1ccc(Cl)cc1NC(=O)Nn1cnnc1 do in these assays?
TAAR1 agonist: 0.6; DAGLB inh: 1.3; MPTP block: 0.3; GPR7 antagonist: -24.6; TAAR1 antagonist: 62.3*; nonsel antag count: 1.6; TAAR1 antag conf: -1.2; Ga16 ag counter: 0.4; TAAR1 ag count: 0.3

What do the screens show for `C[C@@H]1CN([C@H](C)CO)C(=O)c2c(c3ccccc3n2C)-c2ccccc2CO[C@H]1CN(C)Cc1ccc(Oc2ccccc2)cc1`?
TAAR1 agonist: -0.6; DAGLB inh: -4.2; MPTP block: -1.5; TAAR1 antagonist: -18.6

Results for COc1ccc(CN2C(=O)CCC2(C)c2nnnn2-c2ccc3c(c2)OCCO3)cc1OC (centres undefined) ?
TAAR1 agonist: 0.7; MPTP block: -1.0; TAAR1 antagonist: -2.6

How did O=C(OCC(=O)N(Cc1ccccc1)Cc1ccccc1)c1cccc(O)c1 do in these assays?
TAAR1 agonist: 7.1; DAGLB inh: -3.0; MPTP block: -0.7; TAAR1 antagonist: 63.1*; nonsel antag count: 26.4*; TAAR1 antag conf: 39.9; Ga16 ag counter: 2.2; TAAR1 ag count: 1.9

How did CCN1CCN(C(=O)CCCCCn2c(=O)[nH]c3cc(C(=O)OC)ccc3c2=O)CC1 do in these assays?
TAAR1 agonist: 0.4; DAGLB inh: -0.3; MPTP block: 0.2; GPR7 antagonist: 1.9; TAAR1 antagonist: 1.2

How did COc1ccc(-c2cc(C(=O)N3CCN(c4ccccc4O)CC3)c3ccccc3n2)cc1OC do in these assays?
TAAR1 agonist: 10.9; DAGLB inh: 1.6; MPTP block: 0.9; GPR7 antagonist: -22.5; TAAR1 antagonist: 74.0*; nonsel antag count: 26.4*; TAAR1 antag conf: 46.5; Ga16 ag counter: 8.3; TAAR1 ag count: 6.3

Results for c1ccc(C(c2c[nH]c3ccccc23)c2c[nH]c3ccccc23)nc1 ?
TAAR1 agonist: 12.8; DAGLB inh: -0.3; MPTP block: -3.1; GPR7 antagonist: 7.5; TAAR1 antagonist: 19.1

How did COc1ccc(C(=O)OCC(=O)Nc2sccc2C(N)=O)cc1OC do in these assays?
TAAR1 agonist: 12.0; DAGLB inh: -1.8; MPTP block: 0.3; GPR7 antagonist: -11.1; TAAR1 antagonist: 64.2*; nonsel antag count: 29.7*; TAAR1 antag conf: 45.8; Ga16 ag counter: 10.0; TAAR1 ag count: 10.8

What do the screens show for `CCCCOCCCNC(=O)C[C@H]1C[C@@]2(C(=O)OC)C(=C[C@H](C(C)(C)C)O[C@@H]2C)N(CCC2=CCCCC2)C1=O`?
TAAR1 agonist: -2.1; TAAR1 antagonist: -26.3

What do the screens show for `COc1cc(/C=C(/C#N)c2ccccc2)ccc1Oc1ccc([N+](=O)[O-])cn1`?
TAAR1 agonist: 6.6; DAGLB inh: -8.1; MPTP block: 2.9; GPR7 antagonist: -5.2; TAAR1 antagonist: 19.4

What do the screens show for `COc1ccc(OCC(=O)N2CCN(c3nnc(-c4ccccc4)c4ccccc34)CC2)cc1`?
TAAR1 agonist: 11.1; DAGLB inh: 4.3; MPTP block: 9.0; GPR7 antagonist: -6.2; TAAR1 antagonist: 25.1

How did Cc1cccc(N2CCN(C(=O)c3nn(C)c4c3CS(=O)(=O)c3ccccc3-4)CC2C)c1 (centres undefined) do in these assays?
TAAR1 agonist: 15.4; DAGLB inh: 1.8; MPTP block: 2.8; GPR7 antagonist: 10.1; TAAR1 antagonist: 52.6*; nonsel antag count: 30.8*; TAAR1 antag conf: 44.0; Ga16 ag counter: 9.8; TAAR1 ag count: 9.2

What do the screens show for `C=CCNc1nc(N(c2ccccc2)c2ccccc2)nc(-n2ccnc2)n1`?
TAAR1 agonist: 36.9; DAGLB inh: -1.3; MPTP block: 9.1; GPR7 antagonist: -6.6; TAAR1 antagonist: 94.6*; nonsel antag count: 47.2*; TAAR1 antag conf: 84.5*; Ga16 ag counter: 9.6; TAAR1 ag count: 17.8

What do the screens show for `Cc1c(C(=O)Nc2ccc3c(c2)OCO3)sc2nc(-c3ccccc3)cn12`?
TAAR1 agonist: 10.7; DAGLB inh: 1.6; MPTP block: 9.3; GPR7 antagonist: -15.1; TAAR1 antagonist: 84.7*; nonsel antag count: 43.9*; TAAR1 antag conf: 63.2*; Ga16 ag counter: 11.8*; TAAR1 ag count: 7.1

What do the screens show for `O=C(c1ccco1)c1cn(CC(=O)N2CCCCCC2)c2ccccc12`?
TAAR1 agonist: 6.9; DAGLB inh: -1.1; MPTP block: 0.1; GPR7 antagonist: -2.4; TAAR1 antagonist: -37.4

How did O=C(c1cc(-c2cccs2)nn1-c1ccccc1)N1CCN(S(=O)(=O)c2ccccc2)CC1 do in these assays?
TAAR1 agonist: 8.6; DAGLB inh: -2.0; MPTP block: 0.8; TAAR1 antagonist: 67.7*; nonsel antag count: 30.0*; TAAR1 antag conf: 51.7*; Ga16 ag counter: 8.2; TAAR1 ag count: 7.0

Results for C=CCN1C(=O)c2[nH]nc(-c3ccccc3)c2C1c1ccc(C)cc1 (centres undefined) ?
TAAR1 agonist: 7.4; TAAR1 antagonist: -25.2

Results for CCCCNc1c(-c2ccc(OC)c(Sc3ccc(OC)cc3)c2)nc2ccccn12 ?
DAGLB inh: -0.1; MPTP block: 2.2

How did O=C(COC(=O)CNC(=O)c1ccccc1F)NC1CC1 do in these assays?
TAAR1 agonist: 3.1; DAGLB inh: -3.2; MPTP block: 0.9; TAAR1 antagonist: -5.9

Results for CCc1nc(SCC(=O)N2CCN(c3ccccc3)CC2)c2oc3ccccc3c2n1 ?
TAAR1 agonist: 12.6; DAGLB inh: -4.0; MPTP block: 2.2; GPR7 antagonist: -9.6; TAAR1 antagonist: 53.3*; nonsel antag count: 27.2*; TAAR1 antag conf: 46.6; Ga16 ag counter: 6.2; TAAR1 ag count: 4.8

Screening data: PubChem BioAssay, several laboratories
